Test results as given in ChEMBL document CHEMBL2034961, “Kinase inhibitory potencies and in vitro antiproliferative activities of N-10 substituted pyrrolo[2,3-a]carbazole derivatives” (Bioorg Med Chem Lett, 2012).

Experiments:
[1] = target: T1, Serine/threonine-protein kinase pim-3 (Homo sapiens, UniProt Q86V86); test: Inhibition of Pim-3 using RSRHSSYPAGT as substrate assessed as residual activity at 1 uM after 30 mins
Method in brief: (§1)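 Each Pim isoform (Pim-1, Pim-2, Pim-3) was assayed in duplicate by a previously published method. Compounds were tested at single concentrations of 10 and 1, and results are given as percent residual kinase activity.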

[2] = test system: PA-1; test: Cytotoxicity against human PA1 cells by resazurin reduction test; type: functional, cell-based
Method in brief: (§2)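 Antiproliferative effect read by resazurin reduction. Cells were a human fibroblast primary culture, PA1 (ovarian carcinoma), and PC3 and DU145 (prostatic carcinoma).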

[3] = test system: PC-3; test: Cytotoxicity against human PC3 cells by resazurin reduction test; type: functional, cell-based; method in brief: as §2
[4] = target: T2, Serine/threonine-protein kinase pim-1 (Homo sapiens, UniProt P11309); test: Inhibition of Pim-1 using RSRHSSYPAGT as substrate after 30 mins
Method in brief: (§3)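 Kinase assays on each Pim isoform were run in duplicate by a previously published method.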
Target sequence in this assay (P11309 whole entry, canonical isoform): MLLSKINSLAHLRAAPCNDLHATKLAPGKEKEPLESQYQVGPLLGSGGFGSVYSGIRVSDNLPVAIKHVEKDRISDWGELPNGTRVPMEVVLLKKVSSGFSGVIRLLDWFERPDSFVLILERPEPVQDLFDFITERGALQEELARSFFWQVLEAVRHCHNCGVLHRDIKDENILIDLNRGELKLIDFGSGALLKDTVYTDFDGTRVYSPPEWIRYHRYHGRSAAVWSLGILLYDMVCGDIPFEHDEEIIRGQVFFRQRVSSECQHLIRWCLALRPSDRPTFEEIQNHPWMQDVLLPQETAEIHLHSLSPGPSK

[5] = target: T2, Serine/threonine-protein kinase pim-1; test: Inhibition of Pim-1 using RSRHSSYPAGT as substrate assessed as residual activity at 10 uM after 30 mins; method in brief: as §1
Target sequence in this assay (P11309 whole entry, looked up, canonical isoform): as the sequence (P11309 whole entry, canonical isoform) above

[6] = target: Serine/threonine-protein kinase pim-2 (Homo sapiens) (UniProt Q9P1W9); test: Inhibition of Pim-2 using RSRHSSYPAGT as substrate assessed as residual activity at 1 uM after 30 mins; method in brief: as §1
[7] = Cytotoxicity against human fibroblasts by resazurin reduction test; type: cell-based; conditions: Fibroblast; method in brief: as §2
[8] = target: T1, Serine/threonine-protein kinase pim-3; test: Inhibition of Pim-3 using RSRHSSYPAGT as substrate after 30 mins; method in brief: as §3
[9] = test system: DU-145; test: Cytotoxicity against human DU145 cells by resazurin reduction test; type: functional, cell-based; method in brief: as §2
[10] = target: T2, Serine/threonine-protein kinase pim-1; test: Inhibition of Pim-1 using RSRHSSYPAGT as substrate assessed as residual activity at 1 uM after 30 mins; method in brief: as §1
Target sequence in this assay (P11309 whole entry, looked up, canonical isoform): as the sequence (P11309 whole entry, canonical isoform) above

[11] = target: T1, Serine/threonine-protein kinase pim-3; test: Inhibition of Pim-3 using RSRHSSYPAGT as substrate assessed as residual activity at 10 uM after 30 mins; method in brief: as §1
[12] = target: Serine/threonine-protein kinase pim-2 (Homo sapiens) (UniProt Q9P1W9); test: Inhibition of Pim-2 using RSRHSSYPAGT as substrate assessed as residual activity at 10 uM after 30 mins; method in brief: as §1

Sequence of Serine/threonine-protein kinase pim-2 (Homo sapiens) (Q9P1W9 whole entry, looked up): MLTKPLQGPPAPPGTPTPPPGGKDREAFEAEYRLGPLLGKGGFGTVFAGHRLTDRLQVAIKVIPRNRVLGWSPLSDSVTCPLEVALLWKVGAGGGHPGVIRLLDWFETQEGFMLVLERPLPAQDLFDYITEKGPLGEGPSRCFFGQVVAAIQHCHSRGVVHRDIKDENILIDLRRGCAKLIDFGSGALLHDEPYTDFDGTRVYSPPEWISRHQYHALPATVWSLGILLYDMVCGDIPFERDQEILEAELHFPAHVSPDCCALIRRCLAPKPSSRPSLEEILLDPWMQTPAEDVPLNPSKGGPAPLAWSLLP

Row | Activity [1] [%] | IC50 [4] [nM] | Activity [5] [%] | Activity [6] [%] | IC50 [8] [nM] | Activity [10] [%] | Activity [11] [%] | Activity [12] [%] | Structure (SMILES) | IC50 [2] [nM] | IC50 [3] [nM] | IC50 [7] [nM] | IC50 [9] [nM]
1 | 3 | 46 | 1 | 32 | 41 | 3 | 2 | 40 | N#CCCCCn1c2ccccc2c2ccc3c(C=O)c[nH]c3c21 | 8000 | 16000 | 14500 | 20000
2 | 16 | 470 | 4 | 97 | 200 | 23 | 3 | 54 | CC(C)(C)OC(=O)NCCCCn1c2ccccc2c2ccc3c(C=O)c[nH]c3c21 | 14900 | 13100 | 17300 | 12200
3 | 7 | 75 | 10 | 74 | 80 | 24 | 1 | 22 | CN(C)CCCCn1c2ccccc2c2ccc3c(C=O)c[nH]c3c21 | 486 | 650 | 630 | 960
